# In ChEMBL document CHEMBL1135640, “Synthesis and antitumor activity of new derivatives of xanthen-9-one-4-acetic acid” (J Med Chem, 2002):
# Key:
# C13 [1] = assay: In vitro cytotoxicity against C13 tumor cell line; type: functional, cell-based; settings: Homo sapiens
# Method in brief: (§1)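 Cisplatin-resistant C13* human ovarian adenocarcinoma cells, kept in RPMI 1640 with 10% heat-inactivated FCS and 2 mM L-glutamine, seeded and treated 24 h later with graded concentrations for 24 h. Viability by MTT (4 h, 37 °C; DMSO solubilization; 570 nm, reference 630 nm). IC50 with 95% confidence limits by Litchfield–Wilcoxon; three experiments in triplicate.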
# [2] = Compound was tested for toxicity induced in murine macrophage; settings: Mus musculus
# Method in brief: (§2)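 Resident mouse peritoneal cells recovered by PBS–heparin (10 U/mL) lavage, adhered 2 h at 37 °C in RPMI 1640 + 5% FCS. Macrophages plated at 1 × 10⁴/well with graded drug concentrations for 24 h (triplicate wells). C13* cells (2 × 10³/well) then added, cocultured 24 h, MTT read-out. Specific cytotoxicity = [OD(macrophages+C13*) − OD(macrophages)]/OD(C13*). IC50 with 95% limits by Litchfield–Wilcoxon.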
# [3] = Compound was tested for toxicity induced in human monocyte
# Method in brief: (§3)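 Adherent human peripheral blood mononuclear cells (Ficoll-isolated, 2 h adhesion at 37 °C, nonadherent cells washed off) exposed 24 h to 25, 50, 100 μM test agent, triplicate wells per dose. Medium then replaced with C13* ovarian carcinoma cells (2 × 10³/well), cocultured 24 h, lysis read by MTT. IC50 with 95% confidence limits by Litchfield–Wilcoxon; three experiments in triplicate.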
# [4] = Potency ratio against macrophages.; type: ADME
# Mus musculus = species on record: Mus musculus; assay: Potency ratio as the ratio of IC50 of DMXXA against murine macrophages to that of the IC50 against murine macrophages; type: ADME
# Homo sapiens = species on record: Homo sapiens; assay: Potency ratio as the ratio of IC50 of DMXXA against human monocytes to that of the IC50 against human monocytes.; type: ADME
# [5] = Compound was tested for toxicity induced in murine macrophage; b indicates Not detected; settings: mouse; method in brief: as §2
# C13 [6] = assay: In vitro cytotoxicity against C13 tumor cell line; Not detected; type: functional, cell-based, Homo sapiens; method in brief: as §1
# [7] = Compound was tested for toxicity induced in human monocyte; b indicates Not detected; method in brief: as §3
Potency ratio [4],Potency ratio (Mus musculus),Potency ratio (Homo sapiens),Compound,IC50 (C13 [1]) [µM],IC50 [2] [µM],IC50 [3] [µM],Potency ratio [5],IC50 (C13 [6]),IC50 [7]
0.5,3.4,0.8,C=CCOc1ccc2c(=O)c3cccc(CC(=O)OC)c3oc2c1,509,61.6,114,–,–,–
1.3,0.9,0.8,CC1(C)Cc2c(ccc3c(=O)c4cccc(CC(=O)O)c4oc23)O1,604,220,172,–,–,–
–,–,–,C=C(C)COc1ccc2c(=O)c3cccc(CC(=O)OC)c3oc2c1C,488,–,84.6,Not detected,–,–
4.1,0.8,2.1,CC(C)=CCOc1ccc2c(=O)c3cccc(CC(=O)O)c3oc2c1,626,264,64.2,–,–,–
3,1,1.8,COC(=O)Cc1cccc2c(=O)c3ccc(OCC=C(C)C)c(C)c3oc12,702,224,73.6,–,–,–
0.6,6.9,2.5,COC(=O)Cc1cccc2c(=O)c3ccc4c(c3oc12)C=CC(C)(C)O4,–,30.5,53.5,–,Not detected,–
0.9,2.7,1.6,C=C(C)COc1ccc2c(=O)c3cccc(CC(=O)O)c3oc2c1C,443,77.3,86.2,–,–,–
–,0.6,–,C#CCOc1ccc2c(=O)c3cccc(CC(=O)OC)c3oc2c1C,410,372,–,–,–,Not detected
1.2,2.5,2,COC(=O)Cc1cccc2c(=O)c3ccc4c(c3oc12)CC(C)O4 (stereo not drawn),–,82.8,67.3,–,Not detected,–
–,1,–,C=CCOc1ccc2c(=O)c3cccc(CC(=O)O)c3oc2c1,510,218,–,–,–,Not detected
0.9,1.3,0.7,CC1Cc2c(ccc3c(=O)c4cccc(CC(=O)O)c4oc23)O1 (stereo not drawn),711,157,178,–,–,–
2.7,1,1.8,COC(=O)Cc1cccc2c(=O)c3ccc4c(c3oc12)CC(C)(C)O4,549,201,73.7,–,–,–
–,5,–,Cc1cc2c(ccc3c(=O)c4cccc(CC(=O)O)c4oc32)o1,–,42,–,–,Not detected,Not detected
0.2,4.7,0.5,CC1(C)C=Cc2c(ccc3c(=O)c4cccc(CC(=O)O)c4oc23)O1,726,45.1,259,–,–,–
0.7,2.9,1.2,CC1(C)CCc2c(ccc3c(=O)c4cccc(CC(=O)O)c4oc23)O1,–,71.5,108,–,Not detected,–
–,2.6,–,COC(=O)Cc1cccc2c(=O)c3ccc4oc(C)cc4c3oc12,–,80.9,–,–,Not detected,Not detected
–,–,–,Cc1ccc2c(=O)c3cccc(CC(=O)O)c3oc2c1C [VADIMEZAN],615,211,135,–,–,–
